The text below walks through data of ChEMBL document CHEMBL3739368, “Versixanthones A-F, Cytotoxic Xanthone-Chromanone Dimers from the Marine-Derived Fungus Aspergillus versicolor HDN1009” (J Nat Prod, 2015).

Where a name gives a salt, the structure may show the parent alone. Calls of active or inactive are those of the source. The calls are words filed in the database; no cut-off is given here. Where only a bound is given, the exact number is not on record here.

One data set concerns K562. Put plainly: Cytotoxicity against human K562 cells after 72 hrs by MTT assay. It counts as functional, cell-based. To be noted: K562, 72 h.
The nature of data set [1]: Cytotoxicity against human MGC803 cells after 72 hrs by MTT assay. The data set is classed as functional, cell-based. The conditions noted are these: MGC-803, 72 h.
The nature of data set [2]: Cytotoxicity against human HL60 cells after 72 hrs by MTT assay. It counts as functional, cell-based. To be noted: HL-60, 72 h.
Data set [3] can be described thus: Cytotoxicity against human HO8910 cells after 72 hrs by MTT assay. It counts as functional, cell-based. The conditions noted are these: HO-8910, 72 h.
Another data set deals with NCI-H1975. Put plainly: Cytotoxicity against human NCI-H1975 cells after 72 hrs by MTT assay. It counts as functional, cell-based. To be noted: NCI-H1975, 72 h.
Data set [4] is described as follows: Chemical stability of the compound in deuterated DMSO by NMR spectroscopic analysis. It counts as physicochemical.
Another data set relates to A549. Put plainly: Cytotoxicity against human A549 cells after 72 hrs by MTT assay. It counts as functional, cell-based. The conditions noted are these: A549, 72 h.
A short description of data set [5]: Cytotoxicity against human HCT116 cells after 72 hrs by MTT assay. It counts as functional, cell-based. The conditions noted are these: HCT-116, 72 h.
Data set [6] deals with T1, DNA topoisomerase 1 (Homo sapiens) (UniProt P11387).
T1 sequence (whole entry): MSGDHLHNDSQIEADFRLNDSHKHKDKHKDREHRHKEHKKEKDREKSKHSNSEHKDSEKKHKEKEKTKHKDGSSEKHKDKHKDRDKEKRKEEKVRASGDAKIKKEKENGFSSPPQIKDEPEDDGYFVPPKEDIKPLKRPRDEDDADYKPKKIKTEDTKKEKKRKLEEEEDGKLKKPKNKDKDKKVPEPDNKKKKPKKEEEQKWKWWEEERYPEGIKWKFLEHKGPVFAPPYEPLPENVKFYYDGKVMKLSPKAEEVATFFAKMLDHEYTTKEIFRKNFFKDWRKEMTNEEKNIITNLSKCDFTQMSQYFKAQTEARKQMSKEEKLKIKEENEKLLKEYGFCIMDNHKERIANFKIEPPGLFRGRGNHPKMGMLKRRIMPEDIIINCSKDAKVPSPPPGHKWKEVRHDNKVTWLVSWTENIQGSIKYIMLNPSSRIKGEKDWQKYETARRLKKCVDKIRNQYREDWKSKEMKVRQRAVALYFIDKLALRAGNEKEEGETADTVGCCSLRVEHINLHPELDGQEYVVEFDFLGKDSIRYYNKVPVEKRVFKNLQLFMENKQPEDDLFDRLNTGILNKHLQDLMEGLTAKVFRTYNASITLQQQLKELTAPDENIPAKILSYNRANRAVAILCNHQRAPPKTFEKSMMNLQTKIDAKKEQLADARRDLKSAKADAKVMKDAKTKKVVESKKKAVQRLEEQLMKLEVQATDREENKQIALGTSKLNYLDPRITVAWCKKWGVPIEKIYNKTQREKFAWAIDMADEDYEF
Nature of the data set: Inhibition of topoisomerase 1 (unknown origin) assessed as decrease in PBR322 DNA relaxation at 5 to 40 uM after 30 mins by ethidium bromide staining-based agarose gel electrophoresis. The gist of the method:
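Supercoiled pBR322 plasmid DNA served as substrate. Samples were resolved on 1% agarose gels and stained with ethidium bromide. Supercoiled and relaxed DNA bands were marked on the gel.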

Consider `COC(=O)[C@@]12Oc3ccc(-c4ccc5c(c4O)C(=O)C[C@@](C(=O)OC)([C@@H]4OC(=O)C[C@@H]4C)O5)c(O)c3C(=O)C1=C(O)C[C@H](C)[C@H]2O`, for which the IC50 in the data set on K562 was 9.1 µM; in data set [1], 9.8 µM; in data set [2], 3.1 µM; in [3], 13.9 µM; with NCI-H1975, > 50 µM; in the data set with A549, 12.7 µM. In data set [5], this molecule returned an IC50 of 6.1 µM. Besides, the Stability entry in data set [4] is recorded as “Unstable”.

For `COC(=O)C[C@H](C)[C@@H](O)[C@]1(C(=O)OC)CC(=O)c2c(ccc(-c3ccc4c(c3O)C(=O)C3=C(O)C[C@H](C)[C@@H](O)[C@]3(C(=O)OC)O4)c2O)O1`, the 50% inhibitory concentration (IC50) was 6.7 µM with K562; 2.7 µM in data set [2]; 20.8 µM in [3]; 10.6 µM with A549; 0.7 µM in data set [5]. Moreover, the Stability entry in [4] was “Unstable”.

Turning to `COC(=O)[C@@]12Oc3c(-c4ccc5c(c4O)C(=O)C[C@@](C(=O)OC)([C@@H]4OC(=O)C[C@@H]4C)O5)ccc(O)c3C(=O)C1=C(O)C[C@H](C)[C@H]2O`, the IC50 in the data set on K562 is 7.1 µM; in [1], > 50 µM; in data set [2] it was 2.6 µM; in data set [3] it was 10.1 µM; with NCI-H1975, 11.2 µM; in the data set on A549, > 50 µM. Moreover, the Stability entry in data set [4] is recorded as “Unstable”.

`COC(=O)[C@@]12Oc3ccc(-c4ccc5c(c4O)C(=O)C4=C(O)C[C@H](C)[C@@H](O)[C@]4(C(=O)OC)O5)c(O)c3C(=O)C1=C(O)C[C@H](C)[C@H]2O`: the IC50 in the data set with K562 is 2 µM; in data set [1] it was 1.5 µM; in data set [2], 1 µM; in data set [3] it was 1.5 µM; in the data set on A549, 2.1 µM; in data set [5] it was 0.9 µM.

Consider `COc1cccc2c1C(=O)c1c(O)c3c(c(O)c1C2=O)C[C@@](O)(C(=O)CO)C[C@@H]3O[C@H]1C[C@H](N)[C@H](O)[C@H](C)O1` [DOXORUBICIN HYDROCHLORIDE], for which the IC50 was 0.2 µM in [1], 0.8 µM in the data set on NCI-H1975 and 0.2 µM in [5].

Regarding `COC(=O)C[C@H](C)[C@@H](O)[C@]1(C(=O)OC)CC(=O)c2c(ccc(-c3ccc(O)c4c3O[C@]3(C(=O)OC)C(=C(O)C[C@H](C)[C@H]3O)C4=O)c2O)O1`, the IC50 in the data set on K562 is 11.1 µM; in data set [1], 2.2 µM; in data set [2], 1.6 µM; in data set [3], 2 µM; in the data set with NCI-H1975, 2.7 µM. The Stability entry in data set [4] was “Unstable”. Further, in [6], the inhibition entry is “Active”.

As to `COC(=O)[C@@]12Oc3ccc(-c4ccc(O)c5c4O[C@](C(=O)OC)([C@@H]4OC(=O)C[C@@H]4C)CC5=O)c(O)c3C(=O)C1=C(O)C[C@H](C)[C@H]2O`, the half-inhibitory concentration (IC50) was 18.2 µM in the data set on K562; 7.8 µM in data set [2]; > 50 µM in data set [3]; 25.6 µM with NCI-H1975; > 50 µM in the data set with A549; > 50 µM in data set [5]. Besides, the Stability entry in data set [4] is on record as “Unstable”.

Turning to `COC(=O)[C@@]12Oc3c(-c4ccc(O)c5c4O[C@](C(=O)OC)([C@@H]4OC(=O)C[C@@H]4C)CC5=O)ccc(O)c3C(=O)C1=C(O)C[C@H](C)[C@H]2O`, the IC50 in [1] was 21.6 µM; in data set [2] it was 9.9 µM; in data set [3], > 50 µM; with NCI-H1975, > 50 µM; in the data set with A549 it was > 50 µM. Besides, in data set [4], the Stability entry was “Unstable”.
